{"source": "ChEMBL document CHEMBL1149469", "about": "“Hit-to-Lead studies: the discovery of potent, orally bioavailable thiazolopyrimidine CXCR2 receptor antagonists” (Bioorg Med Chem Lett, 2006)", "key": {"[1]": {"target": "T1, C-X-C chemokine receptor type 2 (Homo sapiens) (UniProt P25025)", "T1 sequence (whole entry)": "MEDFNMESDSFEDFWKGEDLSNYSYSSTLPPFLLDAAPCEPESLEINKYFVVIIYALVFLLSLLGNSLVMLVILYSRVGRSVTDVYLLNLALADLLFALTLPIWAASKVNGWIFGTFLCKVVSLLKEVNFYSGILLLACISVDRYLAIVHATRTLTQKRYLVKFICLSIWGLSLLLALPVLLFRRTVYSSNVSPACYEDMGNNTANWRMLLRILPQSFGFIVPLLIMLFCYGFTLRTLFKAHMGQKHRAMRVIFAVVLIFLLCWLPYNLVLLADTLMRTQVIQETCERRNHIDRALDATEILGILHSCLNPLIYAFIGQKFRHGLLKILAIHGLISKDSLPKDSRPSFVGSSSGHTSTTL", "test": "Inhibition of CXCR2 at 10 uM"}, "[2]": {"target": "T2, C-X-C chemokine receptor type 2 (Homo sapiens, UniProt P25025)", "T2 sequence (P25025 whole entry)": "T1 sequence (whole entry)", "test": "Displacement of [125I]IL8 from human recombinant CXCR2 expressed in HEK293 membranes by SPA", "outline": "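Human recombinant CXCR2 in HEK293 cell membranes, screened by scintillation proximity assay at the HTS stage. SPA actives were then validated in a conventional filter-wash [125I]IL8 binding assay on hrCXCR2.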"}, "[3]": {"test": "Clearance in human liver microsome", "type": "ADME", "details": "liver microsomes"}, "[4]": {"test": "Clearance in iv dosed rat", "type": "ADME, organism-based", "details": "in vivo"}, "[5]": {"test": "Volume of distribution in iv dosed rat", "type": "ADME, organism-based", "details": "in vivo, read-out: Vdss"}, "[6]": {"test": "Half life in iv dosed rat", "type": "ADME, organism-based", "details": "in vivo"}, "[7]": {"target": "T3, Interleukin-8 receptors, CXCR1/CXCR2 (Homo sapiens, UniProt P25025+P25024)", "T3 sequence (P25025 whole entry)": "T1 sequence (whole entry)", "T3 sequence (P25024 whole entry)": "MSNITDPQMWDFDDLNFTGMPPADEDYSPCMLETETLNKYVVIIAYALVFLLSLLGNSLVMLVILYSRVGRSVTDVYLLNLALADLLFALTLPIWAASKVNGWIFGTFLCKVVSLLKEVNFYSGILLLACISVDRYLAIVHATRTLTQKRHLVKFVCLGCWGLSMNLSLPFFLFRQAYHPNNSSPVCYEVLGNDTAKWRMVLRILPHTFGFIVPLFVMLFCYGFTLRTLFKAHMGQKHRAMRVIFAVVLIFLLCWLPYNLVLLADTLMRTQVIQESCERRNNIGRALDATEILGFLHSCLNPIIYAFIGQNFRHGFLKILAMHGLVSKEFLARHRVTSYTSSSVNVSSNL", "test": "Inhibition of GROalpha-stimulated intracellular calcium mobilisation in human neutrophils by FLIPR", "type": "functional, cell-based"}, "[8]": {"test": "Distribution coefficient of the compound, log D", "type": "physicochemical", "details": "octanol/water"}, "[9]": {"test": "Oral bioavailability in rat", "type": "ADME, organism-based", "details": "in vivo"}, "[10]": {"test": "Protein binding in plasma", "type": "ADME, cell-free", "details": "human, read-out: PPB (converted)"}}, "data": [{"compound": "CCCCCSc1nc(NCCCO)c2sc(N)nc2n1", "values": [{"measurement": "inhibition", "setting": "[1]", "value": "< 50", "unit": "%"}]}, {"compound": "CCCCCSc1nc(O)c2sc(NC(C)=O)nc2n1", "values": [{"measurement": "inhibition", "setting": "[1]", "value": "< 50", "unit": "%"}]}, {"compound": "CC[C@H](CO)Nc1nc(SCc2cccc(Oc3ccccc3)c2)nc2nc(N)sc12", "values": [{"measurement": "IC50", "setting": "[2]", "value": 350, "unit": "nM"}]}, {"compound": "CC[C@H](CO)Nc1nc(SCc2ccccc2)nc2nc(N)sc12", "values": [{"measurement": "IC50", "setting": "[2]", "value": 120, "unit": "nM"}, {"measurement": "microsomal CLint", "setting": "[3]", "value": 6, "unit": "µL/min/mg"}, {"measurement": "clearance", "setting": "[4]", "value": 40, "unit": "mL/min/kg"}, {"measurement": "Vd", "setting": "[5]", "value": 2.2, "unit": "L/kg"}, {"measurement": "half-life", "setting": "[6]", "value": 60, "unit": "min"}]}, {"compound": "CSc1nc(O)c2sc(N)nc2n1", "values": [{"measurement": "inhibition", "setting": "[1]", "value": "< 50", "unit": "%"}]}, {"compound": "CC(C)(CO)Nc1nc(SCc2cccc(F)c2F)nc2nc(N)sc12", "values": [{"measurement": "IC50", "setting": "[2]", "value": 14, "unit": "nM"}, {"measurement": "IC50", "setting": "[7]", "value": 0.04, "unit": "µM"}, {"measurement": "microsomal CLint", "setting": "[3]", "value": 31, "unit": "µL/min/mg"}, {"measurement": "logD", "setting": "[8]", "value": 3.4}, {"measurement": "clearance", "setting": "[4]", "value": 25, "unit": "mL/min/kg"}, {"measurement": "Vd", "setting": "[5]", "value": 1.9, "unit": "L/kg"}, {"measurement": "half-life", "setting": "[6]", "value": 72, "unit": "min"}, {"measurement": "bioavailability", "setting": "[9]", "value": 15, "unit": "%"}, {"measurement": "fraction unbound", "setting": "[10]", "value": 0.016}]}, {"compound": "Nc1nc2nc(SCc3cccc(Oc4ccccc4)c3)nc(Cl)c2s1", "values": [{"measurement": "inhibition", "setting": "[1]", "value": "< 50", "unit": "%"}]}, {"compound": "CCSc1nc(O)c2sc(N)nc2n1", "values": [{"measurement": "inhibition", "setting": "[1]", "value": "< 50", "unit": "%"}]}, {"compound": "CC[C@H](CO)Nc1nc(SCc2cccc(F)c2F)nc2nc(N)sc12", "values": [{"measurement": "IC50", "setting": "[2]", "value": 9.5, "unit": "nM"}]}, {"compound": "CCCCCSc1nc(O)c2sc(N)nc2n1", "values": [{"measurement": "IC50", "setting": "[2]", "value": 10000, "unit": "nM"}, {"measurement": "IC50", "setting": "[7]", "value": 2, "unit": "µM"}, {"measurement": "microsomal CLint", "setting": "[3]", "value": 18, "unit": "µL/min/mg"}, {"measurement": "logD", "setting": "[8]", "value": 2.9}]}, {"compound": "CCCCCSc1nc(O)c2sc(NC)nc2n1", "values": [{"measurement": "inhibition", "setting": "[1]", "value": "< 50", "unit": "%"}]}, {"compound": "COC(=O)CSc1nc(SCc2ccccc2)nc2nc(N)sc12", "values": [{"measurement": "inhibition", "setting": "[1]", "value": "< 50", "unit": "%"}]}, {"compound": "CCCCCSc1nc(NCCO)c2sc(N)nc2n1", "values": [{"measurement": "IC50", "setting": "[2]", "value": 7000, "unit": "nM"}]}, {"compound": "CC(C)(CO)Nc1nc(SCc2cccc(Oc3ccccc3)c2)nc2nc(N)sc12", "values": [{"measurement": "IC50", "setting": "[2]", "value": 50, "unit": "nM"}]}, {"compound": "Nc1nc2nc(SCc3ccccc3)nc(Cl)c2s1", "values": [{"measurement": "inhibition", "setting": "[1]", "value": "< 50", "unit": "%"}]}, {"compound": "Nc1nc2nc(SCc3cccc(F)c3F)nc(Cl)c2s1", "values": [{"measurement": "inhibition", "setting": "[1]", "value": "< 50", "unit": "%"}]}, {"compound": "CCCCCSc1nc(O)c2sc(Br)nc2n1", "values": [{"measurement": "inhibition", "setting": "[1]", "value": "< 50", "unit": "%"}]}, {"compound": "CC[C@@H](CO)Nc1nc(SCc2cccc(Oc3ccccc3)c2)nc2nc(N)sc12", "values": [{"measurement": "IC50", "setting": "[2]", "value": 1400, "unit": "nM"}]}, {"compound": "Nc1nc2nc(SCc3ccccc3)nc(SCC(=O)O)c2s1", "values": [{"measurement": "inhibition", "setting": "[1]", "value": "< 50", "unit": "%"}]}, {"compound": "CCCCCSc1nc(Cl)c2sc(N)nc2n1", "values": [{"measurement": "inhibition", "setting": "[1]", "value": "< 50", "unit": "%"}]}, {"compound": "CC[C@@H](CO)Nc1nc(SCc2ccccc2)nc2nc(N)sc12", "values": [{"measurement": "IC50", "setting": "[2]", "value": 3900, "unit": "nM"}]}, {"compound": "Nc1nc2nc(SCc3ccccc3)nc(N)c2s1", "values": [{"measurement": "IC50", "setting": "[2]", "value": 10000, "unit": "nM"}]}, {"compound": "Nc1nc2nc(SCc3ccccc3)[nH]c(=O)c2s1", "values": [{"measurement": "IC50", "setting": "[2]", "value": 1300, "unit": "nM"}, {"measurement": "microsomal CLint", "setting": "[3]", "value": "< 3", "unit": "µL/min/mg"}]}, {"compound": "CCCCCSc1nc(NC2CCCC2)c2sc(N)nc2n1", "values": [{"measurement": "inhibition", "setting": "[1]", "value": "< 50", "unit": "%"}]}, {"compound": "Nc1nc2nc(SCc3ccccc3)nc(SCCO)c2s1", "values": [{"measurement": "inhibition", "setting": "[1]", "value": "< 50", "unit": "%"}]}, {"compound": "CCCCCSc1nc(N(CC)CC)c2sc(N)nc2n1", "values": [{"measurement": "inhibition", "setting": "[1]", "value": "< 50", "unit": "%"}]}, {"compound": "Nc1nc2nc(SCc3cccc(Oc4ccccc4)c3)[nH]c(=O)c2s1", "values": [{"measurement": "IC50", "setting": "[2]", "value": 480, "unit": "nM"}]}, {"compound": "Nc1nc2nc(SCc3cccc(F)c3F)[nH]c(=O)c2s1", "values": [{"measurement": "IC50", "setting": "[2]", "value": 270, "unit": "nM"}, {"measurement": "microsomal CLint", "setting": "[3]", "value": 2, "unit": "µL/min/mg"}, {"measurement": "clearance", "setting": "[4]", "value": 9.5, "unit": "mL/min/kg"}, {"measurement": "Vd", "setting": "[5]", "value": 0.9, "unit": "L/kg"}, {"measurement": "half-life", "setting": "[6]", "value": 210, "unit": "min"}]}, {"compound": "CCCCCSc1nc2ncsc2c(=O)[nH]1", "values": [{"measurement": "IC50", "setting": "[2]", "value": 10000, "unit": "nM"}]}]}
